Results on ten molecules are retold here after PMC3472112 (Structure (London, England : 1993), 2012).

The target in one series is T1, Tm0922 (Thermotoga maritima, UniProt Q9X024).
T1 sequence (Q9X024 1-490): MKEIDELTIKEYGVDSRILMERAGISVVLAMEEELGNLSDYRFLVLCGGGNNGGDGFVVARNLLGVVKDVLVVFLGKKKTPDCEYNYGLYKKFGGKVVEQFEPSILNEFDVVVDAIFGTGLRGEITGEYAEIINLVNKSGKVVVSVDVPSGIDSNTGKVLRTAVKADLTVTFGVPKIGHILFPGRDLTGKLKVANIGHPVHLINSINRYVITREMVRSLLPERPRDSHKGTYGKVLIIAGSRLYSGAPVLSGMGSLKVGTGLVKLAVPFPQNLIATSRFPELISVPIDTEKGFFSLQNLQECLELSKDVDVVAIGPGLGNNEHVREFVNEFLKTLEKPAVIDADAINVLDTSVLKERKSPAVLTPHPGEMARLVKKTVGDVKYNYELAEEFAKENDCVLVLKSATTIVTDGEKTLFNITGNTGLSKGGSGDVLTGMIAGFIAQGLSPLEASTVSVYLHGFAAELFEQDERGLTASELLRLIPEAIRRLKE
The series can be described thus: isothermal titration calorimetry. In kind it is binding. The method, boiled down:
(§1)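 Isothermal titrations were run at 25°C, with Tm0922 also tested at 55°C, in 100 mM HEPES pH 7.5 with 100 mM NaCl. Purified protein was in the cell at 70-130 μM. Metabolite ligands from the NAD-related and thymine-related sets were titrated to final concentrations 1.2 to 5 times the protein concentration. Binding parameters were taken from curves fitted to the titration profiles.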
On the technique in general: In ITC the heat of successive injections is recorded.

Another series addresses T2, AI-BP (Mus musculus, UniProt Q8K4Z3).
T2 sequence (Q8K4Z3 25-282): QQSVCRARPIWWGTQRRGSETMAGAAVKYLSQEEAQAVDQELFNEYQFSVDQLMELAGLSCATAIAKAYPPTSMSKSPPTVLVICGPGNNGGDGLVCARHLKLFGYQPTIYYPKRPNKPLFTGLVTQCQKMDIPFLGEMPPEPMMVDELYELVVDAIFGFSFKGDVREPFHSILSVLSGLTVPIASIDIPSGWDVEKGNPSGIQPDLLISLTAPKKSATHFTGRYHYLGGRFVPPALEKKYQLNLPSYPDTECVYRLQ
The series can be described thus: isothermal titration calorimetry. It is filed as binding. To be noted: 100 mM HEPES pH 7.5, 100 mM NaCl, 25°C. The procedure, abridged:
as §1

In series [1] the target is T3, YxkO (Bacillus subtilis, UniProt P94368).
T3 sequence (P94368 1-276): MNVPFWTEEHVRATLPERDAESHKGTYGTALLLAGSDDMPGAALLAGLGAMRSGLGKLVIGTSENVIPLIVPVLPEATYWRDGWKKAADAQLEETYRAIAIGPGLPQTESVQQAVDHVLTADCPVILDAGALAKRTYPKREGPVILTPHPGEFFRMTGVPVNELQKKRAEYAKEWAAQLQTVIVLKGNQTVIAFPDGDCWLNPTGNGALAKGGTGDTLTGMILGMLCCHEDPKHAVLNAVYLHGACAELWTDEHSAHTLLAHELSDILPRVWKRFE
The series can be described thus: isothermal titration calorimetry. It is filed as binding. The procedure, abridged: as §1

For series [2], the target named is T3, YxkO. The series can be described thus: crystal structure. Conditions: ATP-binding site, Mg2+.
Series [3] concerns the target T3, YxkO. The series can be described thus: crystal structure. It is filed as binding. To be noted: kinase substrate site, AMP/Mg2+ in ATP site; dehydratase substrate.
Substrate in series [4]: Nc1ncnc2c1ncn2[C@@H]1O[C@H](COP(=O)(O)OP(=O)(O)O)[C@@H](O)[C@H]1O
The series can be described thus: purified protein. In kind it is biochemical, Bacillus subtilis. To be noted: co-substrate NADHX, 25°C, varied: cofactor.

Substrate in series [5]: NC(=O)C1=CN([C@@H]2O[C@H](COP(=O)(O)OP(=O)(O)OC[C@H]3O[C@@H](n4cnc5c(N)ncnc54)[C@H](O)[C@@H]3O)[C@@H](O)[C@H]2O)C(O)CC1
The series can be described thus: purified protein. Conditions: co-substrate ADP, 25°C. In kind it is biochemical, Bacillus subtilis.

Like-named read-outs stand apart in the source and are kept apart here.

For orientation: Kd means the equilibrium constant for the complex coming apart. Higher therefore signals weaker binding. As for `Nc1ncnc2c1ncn2[C@@H]1O[C@H](COP(=O)(O)OP(=O)(O)OC[C@H]2OC(O)[C@H](O)[C@@H]2O)[C@@H](O)[C@H]1O` (stereo partly shown) [ADPR], the Kd on Tm0922 (100 mM HEPES pH 7.5, 100 mM NaCl, 25°C (55°C also tested), likely YjeF_N site) came to 5.1 ± 0.4 µM; on AI-BP it was 451 ± 30.8 µM.
On YxkO [1], `Nc1ncnc2c1ncn2[C@@H]1O[C@H](COP(=O)(O)OP(=O)(O)OP(=O)(O)O)[C@@H](O)[C@H]1O` [ATP] showed a Kd of 595 ± 134 µM.
In the case of `Nc1ncnc2c1ncn2[C@@H]1O[C@H](COP(=O)(O)OP(=O)(O)OC[C@H]2O[C@@H]([n+]3cccc(C(=O)O)c3)[C@H](O)[C@@H]2O)[C@@H](O)[C@H]1OP(=O)(O)O` [NAADP], the dissociation constant Kd at Tm0922 amounted to 105 ± 11.1 µM.
For the molecule `Nc1ncnc2c1ncn2[C@@H]1O[C@H](COP(=O)(O)OP(=O)([O-])OC[C@H]2O[C@@H]([n+]3cccc(C(=O)O)c3)[C@H](O)[C@@H]2O)[C@@H](O)[C@H]1O` [NAAD], at YxkO [2], the “crystal structure (cocktail soak)” value is reported as “nicotinic acid adenine dinucleotide (NAAD) is bound in the same position”.
`NC(=O)C1=CN([C@@H]2O[C@H](COP(=O)(O)OP(=O)(O)OC[C@H]3O[C@@H](n4cnc5c(N)ncnc54)[C@H](O)[C@@H]3O)[C@@H](O)[C@H]2O)C=CC1` [NADH]: the dissociation constant Kd at YxkO [1] was 9.6 ± 0.7 µM.
Regarding `NC(=O)C1=CN([C@@H]2O[C@H](COP(=O)(O)OP(=O)(O)OC[C@H]3O[C@@H](n4cnc5c(N)ncnc54)[C@H](OP(=O)(O)O)[C@@H]3O)[C@@H](O)[C@H]2O)C(O)CC1` (stereo partly shown) [NADPHX], the “crystal structure (ATP/Mg2+ co-crystal soaked with NADPH)” value on YxkO [3] is “Coordination of NADPHX in the active site of YxkO”.
On Tm0922, `NC(=O)C1=CN([C@@H]2O[C@H](COP(=O)(O)OP(=O)(O)OC[C@H]3O[C@@H](n4cnc5c(N)ncnc54)[C@H](OP(=O)(O)O)[C@@H]3O)[C@@H](O)[C@H]2O)C=CC1` [NADPH] displayed a Kd of 5.3 ± 1.2 µM.
On Tm0922, `NC(=O)c1ccc[n+]([C@@H]2O[C@H](COP(=O)(O)OP(=O)(O)OC[C@H]3O[C@@H](n4cnc5c(N)ncnc54)[C@H](OP(=O)(O)O)[C@@H]3O)[C@@H](O)[C@H]2O)c1` [NADP] displayed a Kd of 6 ± 0.9 µM.
`NC(=O)c1ccc[n+]([C@@H]2O[C@H](COP(=O)(O)OP(=O)(O)OC[C@H]3O[C@@H](n4cnc5c(N)ncnc54)[C@H](O)[C@@H]3O)[C@@H](O)[C@H]2O)c1` [NAD]: the “crystal structure (cocktail soak)” value at YxkO [2] is “YxkO and Tm0922 crystals soaked with cocktail G contained NAD in the predicted ATP-binding site”.

B1: YxkO (Bacillus subtilis subsp. subtilis str. 168) (protein)
chain: MNVPFWTEEHVRATLPERDAESHKGTYGTALLLAGSDDMPGAALLAGLGAMRSGLGKLVIGTSENVIPLIVPVLPEATYWRDGWKKAADAQLEETYRAIAIGPGLPQTESVQQAVDHVLTADCPVILDAGALAKRTYPKREGPVILTPHPGEFFRMTGVPVNELQKKRAEYAKEWAAQLQTVIVLKGNQTVIAFPDGDCWLNPTGNGALAKGGTGDTLTGMILGMLCCHEDPKHAVLNAVYLHGACAELWTDEHSAHTLLAHELSDILPRVWKRFE
As usually defined, the Km is the substrate concentration at which the rate is half of its maximum. One may read the kcat as the number of substrate molecules converted per active site and unit of time at saturation. B1: in “purified protein [4]”, the Km was 6.43 ± 0.49 µM and the kcat was 0.35 ± 0.01 s⁻¹. For the same molecule, the kcat in the series “purified protein [5]” amounted to 0.35 ± 0.01 s⁻¹.
